Converted amounts (≈) assume the structure as drawn. The source made the active and inactive calls. The calls are words filed in the database; no cut-off is given here.
How the values were obtained:
[1] = test system: Mycobacterium tuberculosis; assay: Antibacterial activity against replicating Mycobacterium tuberculosis H37Rv incubated for 15 days under aerobic condition by MABA; type: functional; conditions: 360 h, read-out: MIC100
Method in brief: (§1)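 Mtb H37Rv grown in 7H9/OADC at 37 °C with shaking to OD600 0.5. The 0.5-OD culture is exposed aerobically to serial dilutions for 15 days at 37 °C. Resazurin (0.02% stock) is then added for 4 h at 37 °C with shaking.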

Vero = assay: Cytotoxicity against African green monkey Vero cells assessed as reduction in cell viability after 72 hrs by MTT assay; type: cell-based; conditions: Chlorocebus sabaeus
Method in brief: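 Vero cells were grown in complete EMEM with 10% FBS and exposed for 72 h to 0.78–200 µg/mL. The medium was then swapped for phenol-red-free EMEM and MTT was added. Formazan absorbance was read at 570 nm to give IC50.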

[2] = Selectivity index, ratio of IC50 for African green monkey Vero cells to MIC100 for replicating Mycobacterium tuberculosis H37Rv by MABA; type: toxicity; conditions: read-out: Selectivity Index
Method in brief: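 Vero cells are cultured in EMEM with 10% FBS and exposed for 72 h to 0.78–200 µg/mL. Medium is switched to phenol-red-free EMEM, MTT is added, and formazan is read at 570 nm to give IC50. The selectivity index is Vero IC50 divided by the MABA MIC.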

[3] = Apparent permeability from basolateral to apical side in human Caco2 cells at 10 uM after 2 hrs by LC-MS/MS analysis; type: ADME, cell-based; conditions: caco-2, 2 h
Erythrocyte = assay: Hemolytic activity in sheep erythrocytes after 2 hrs; type: ADME, cell-based; conditions: Ovis aries
Method in brief: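 Washed heparinized sheep erythrocytes at 3% in buffer pH 7.4 were treated with 2–200 µg/mL for 2 h at 37 °C with gentle shaking. Triton X-100 (0.01–1%) was the positive control and PEG:H2O diluent the negative control. Released hemoglobin was read at OD540 and % hemolysis calculated against both controls.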

Escherichia coli [4] = assay: Bactericidal activity against Escherichia coli ATCC 10798 incubated for 24 hrs under aerobic condition by MABA; type: functional; conditions: ATCC 10798, 24 h
Enterococcus faecalis [5] = assay: Bactericidal activity against Enterococcus faecalis ATCC 349 incubated for 24 hrs under aerobic condition by MABA; type: functional; conditions: ATCC 349, 24 h
Streptococcus pneumoniae [6] = assay: Bactericidal activity against Streptococcus pneumoniae ATCC 6301 incubated for 24 hrs under aerobic condition by MABA; type: functional; conditions: ATCC 6301, 24 h
[7] = test system: Mycobacterium tuberculosis; assay: Bactericidal activity against replicating Mycobacterium tuberculosis H37Rv incubated for 15 days under aerobic condition by MABA; type: functional; conditions: 360 h; method in brief: as §1
Staphylococcus aureus [8] = assay: Bactericidal activity against Staphylococcus aureus BAA 2094 incubated for 24 hrs under aerobic condition by MABA; type: functional; conditions: BAA 2094, 24 h
Klebsiella pneumoniae [9] = assay: Bactericidal activity against Klebsiella pneumoniae ATCC 12019 incubated for 24 hrs under aerobic condition by MABA; type: functional; conditions: ATCC 12019, 24 h
Staphylococcus aureus [10] = assay: Bactericidal activity against Staphylococcus aureus BAA 44 incubated for 24 hrs under aerobic condition by MABA; type: functional; conditions: BAA 44, 24 h
Staphylococcus aureus [11] = assay: Antibacterial activity against Staphylococcus aureus ATCC 25923 incubated for 24 hrs under aerobic condition by MABA; type: functional; conditions: ATCC 25923, 24 h, read-out: MIC100
Method in brief: (§2)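 Mid-log cultures at OD 0.5 were exposed to serial dilutions under aerobic conditions at 37 °C for 24 h. Resazurin was then added from a 0.08% stock for 1 h. MIC100 was the lowest concentration where the dye stayed blue (pink means growth). Absorbance was also read at 570 and 600 nm.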

Staphylococcus aureus [12] = assay: Bactericidal activity against Staphylococcus aureus ATCC 25923 incubated for 24 hrs under aerobic condition by MABA; type: functional; conditions: ATCC 25923, 24 h
Streptococcus pneumoniae [13] = assay: Antibacterial activity against Streptococcus pneumoniae ATCC 6301 incubated for 24 hrs under aerobic condition by MABA; type: functional; conditions: ATCC 6301, 24 h, read-out: MIC100; method in brief: as §2
Bacillus subtilis [14] = assay: Bactericidal activity against Bacillus subtilis ATCC 6051 incubated for 24 hrs under aerobic condition by MABA; type: functional; conditions: ATCC 6051, 24 h
Enterococcus faecalis [15] = assay: Antibacterial activity against Enterococcus faecalis ATCC 349 incubated for 24 hrs under aerobic condition by MABA; type: functional; conditions: ATCC 349, 24 h, read-out: MIC100; method in brief: as §2
[16] = test system: Mycobacterium tuberculosis; assay: Bactericidal activity against non-replicating Mycobacterium tuberculosis CDC1551 expressing tdTomato infected in mouse J774A.1 cells at 2 times MIC after 48 hrs by UV-Visible spectroscopic method; type: functional, organism-based
Method in brief: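 J774A.1 macrophages are seeded at […] cells/well in DMEM and incubated overnight at 37 °C. They are infected with saline-washed Mtb CDC1551-tdTomato (10^6 bacteria, MOI ≈10), and extracellular bacteria are washed off with PBS. Treatment is at 2×MIC, with fluorescence emission read at 581 nm at 24, 48, 72 and 96 h. Survivors are confirmed by serial dilution and plating on 7H11.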

Staphylococcus aureus [17] = assay: Antibacterial activity against Staphylococcus aureus BAA 44 incubated for 24 hrs under aerobic condition by MABA; type: functional; conditions: BAA 44, 24 h, read-out: MIC100; method in brief: as §2
Acinetobacter baumannii [18] = assay: Bactericidal activity against Acinetobacter baumannii ATCC 19606 incubated for 24 hrs under aerobic condition by MABA; type: functional; conditions: ATCC 19606 = CIP 70.34 = JCM 6841, 24 h
Staphylococcus aureus [19] = assay: Bactericidal activity against Staphylococcus aureus incubated for 24 hrs under aerobic condition by MABA; type: functional
[20] = test system: Mycolicibacterium smegmatis; assay: Bactericidal activity against Mycobacterium smegmatis ATCC 607 incubated for 48 hrs under aerobic condition by MABA; type: functional; conditions: ATCC 607, 48 h
Streptococcus salivarius = assay: Bactericidal activity against Streptococcus salivarius ATCC 6301 incubated for 24 hrs under aerobic condition by MABA; type: functional; conditions: ATCC 6301, 24 h
Staphylococcus aureus [21] = assay: Antibacterial activity against Staphylococcus aureus BAA 1683 incubated for 24 hrs under aerobic condition by MABA; type: functional; conditions: BAA 1683, 24 h, read-out: MIC100; method in brief: as §2
Enterococcus faecalis [22] = assay: Antibacterial activity against Enterococcus faecalis ATCC 19433 incubated for 24 hrs under aerobic condition by MABA; type: functional; conditions: ATCC 19433, 24 h, read-out: MIC100; method in brief: as §2
Escherichia coli [23] = assay: Antibacterial activity against Escherichia coli ATCC 10798 incubated for 24 hrs under aerobic condition by MABA; type: functional; conditions: ATCC 10798, 24 h, read-out: MIC100; method in brief: as §2
Enterococcus faecalis [24] = assay: Bactericidal activity against Enterococcus faecalis ATCC 19433 incubated for 24 hrs under aerobic condition by MABA; type: functional; conditions: ATCC 19433, 24 h
Clostridioides difficile = assay: Bactericidal activity against Clostridium difficile ATCC 700057 incubated for 24 hrs […] by MABA; type: functional; conditions: ATCC 700057, 24 h
Bacillus subtilis [25] = assay: Antibacterial activity against Bacillus subtilis ATCC 6051 incubated for 24 hrs under aerobic condition by MABA; type: functional; conditions: ATCC 6051, 24 h, read-out: MIC100; method in brief: as §2
Acinetobacter baumannii [26] = assay: Antibacterial activity against Acinetobacter baumannii ATCC 19606 incubated for 24 hrs under aerobic condition by MABA; type: functional; conditions: ATCC 19606 = CIP 70.34 = JCM 6841, 24 h, read-out: MIC100; method in brief: as §2
Staphylococcus aureus [27] = assay: Bactericidal activity against Staphylococcus aureus BAA 1683 incubated for 24 hrs under aerobic condition by MABA; type: functional; conditions: BAA 1683, 24 h
[28] = test system: Mycolicibacterium smegmatis; assay: Antibacterial activity against Mycobacterium smegmatis ATCC 607 incubated for 48 hrs under aerobic condition by MABA; type: functional; conditions: ATCC 607, 48 h, read-out: MIC100
Method in brief: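 Mid-log culture at OD 0.5 was incubated with serial dilutions aerobically at 37 °C for 48 h. Resazurin was then added from a 0.08% stock for 1 h. MIC100 was the lowest concentration that stayed blue; absorbance was also read at 570/600 nm.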

Klebsiella pneumoniae [29] = assay: Antibacterial activity against Klebsiella pneumoniae ATCC 12019 incubated for 24 hrs under aerobic condition by MABA; type: functional; conditions: ATCC 12019, 24 h, read-out: MIC100; method in brief: as §2

CC[C@@H](CO)NCCN[C@@H](CC)CO [ETHAMBUTOL]
MIC [1]: 0.78 µg/mL (≈ 3.82 µM) | IC50 (Vero): > 200 µg/mL | selectivity ratio [2]: > 256

CNC(=C[N+](=O)[O-])NCCSCc1ccc(CN(C)C)o1 [RANITIDINE]
Papp [3]: 1.14 ×10⁻⁶ cm/s

CCCCCCCCCCCCC/C=C/C(=O)N[C@H]1[C@H](O[C@H]2O[C@H](CO)[C@@H](O)[C@H](O)[C@H]2NC(C)=O)O[C@H](CC(O)[C@H]2O[C@@H](n3ccc(=O)[nH]c3=O)[C@H](O)[C@@H]2O)[C@H](O)[C@@H]1O (stereo partly specified)
MIC [1]: 12.5 µg/mL (≈ 14.8 µM) | IC50 (Vero): 0.18 µg/mL (≈ 0.213 µM) | IC50 (Erythrocyte): 15 µM

CO[C@H]1/C=C/O[C@@]2(C)Oc3c(C)c(O)c4c(O)c(c(/C=N/N5CCN(C)CC5)c(O)c4c3C2=O)NC(=O)/C(C)=C\C=C\[C@H](C)[C@H](O)[C@@H](C)[C@@H](O)[C@@H](C)[C@H](OC(C)=O)[C@@H]1C [RIFAMPIN]
MBC (Escherichia coli [4]): 25 µg/mL (≈ 30.4 µM) | MBC (Enterococcus faecalis [5]): > 25 µg/mL | MBC (Streptococcus pneumoniae [6]): > 25 µg/mL | MBC [7]: 0.01 µg/mL (≈ 0.0122 µM) | MBC (Staphylococcus aureus [8]): 0.2 µg/mL (≈ 0.243 µM) | MBC (Klebsiella pneumoniae [9]): 3.13 µg/mL (≈ 3.8 µM) | MBC (Staphylococcus aureus [10]): 25 µg/mL (≈ 30.4 µM) | MIC (Staphylococcus aureus [11]): > 25 µg/mL | MBC (Staphylococcus aureus [12]): > 25 µg/mL | MIC (Streptococcus pneumoniae [13]): 25 µg/mL (≈ 30.4 µM) | MBC (Bacillus subtilis [14]): 0.4 µg/mL (≈ 0.486 µM) | MIC (Enterococcus faecalis [15]): > 25 µg/mL | Activity [16]: Active | MIC (Staphylococcus aureus [17]): 6.25 µg/mL (≈ 7.59 µM) | MBC (Acinetobacter baumannii [18]): 3.13 µg/mL (≈ 3.8 µM) | MBC (Staphylococcus aureus [19]): 0.4 µg/mL (≈ 0.486 µM) | MBC [20]: > 25 µg/mL | MBC (Streptococcus salivarius): > 25 µg/mL | MIC (Staphylococcus aureus [21]): 0.15 µg/mL (≈ 0.182 µM) | MIC (Enterococcus faecalis [22]): 0.78 µg/mL (≈ 0.948 µM) | MIC (Escherichia coli [23]): 3.13 µg/mL (≈ 3.8 µM) | MBC (Enterococcus faecalis [24]): 1.56 µg/mL (≈ 1.9 µM) | MBC (Clostridioides difficile): 0.78 µg/mL (≈ 0.948 µM) | IC50 (Vero): > 200 µg/mL | MIC (Bacillus subtilis [25]): 0.3 µg/mL (≈ 0.365 µM) | MIC (Acinetobacter baumannii [26]): 2.35 µg/mL (≈ 2.86 µM) | MBC (Staphylococcus aureus [27]): 0.2 µg/mL (≈ 0.243 µM) | MIC [28]: > 25 µg/mL | MIC (Klebsiella pneumoniae [29]): 1.56 µg/mL (≈ 1.9 µM)
